Experimental data published in the EternaBench riboswitch data.

System: MS2 coat protein
Assay: apparent Kd, MS2 coat protein; higher = weaker binding; RNA-MaP array; FMN 200 µM where present
Procedure, shortened: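 Two titrations, one without ligand and one with constant ligand, were run with SNAP-549-labelled MS2 coat protein from 0.7 or 1.5 nM, doubling to 3 µM. The targets were designs transcribed by stalled E. coli RNA polymerase on Illumina sequencing-chip clusters, in 100 mM Tris-HCl pH 7.5, 80 mM KCl, 4 mM MgCl2, BSA, DTT, yeast tRNA and Tween-20. The apparent Kd is the median of filtered per-cluster binding-curve fits, with green signal normalised to red-channel RNA signal and control-cluster median Fmax.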

[1] = designed as: OFF switch for flavin mononucleotide, no ligand
[2] = ligand present: flavin mononucleotide, designed as: OFF switch for flavin mononucleotide
[3] = designed as: ON switch for flavin mononucleotide, no ligand
[4] = ligand present: flavin mononucleotide, designed as: ON switch for flavin mononucleotide

## UGAGCUGAAGGAUAUGCGUAAUCUCGGUGACGAGUAGAUCUACAUGAGGAUCACCCAUGUAGAAGGUCAGUUCU
[1]
  apparent Kd: 15.5 nM
[2]
  apparent Kd: 17.5 nM

## UGAUCGAAAGAUCAUAGAUUCUGCUAGGAUAUGCAGAAGUUGCGAUUUACAUGAGGAUCACCCAUGUAGAAGGAGUAGAGUCUA
[1]
  apparent Kd: 7.16 nM
[2]
  apparent Kd: 7.16 nM

## UGAUCGAAAGAUCAUAGAUUCUGCUAGGAUAUGCAGAAGUUGCGCUUUACAUGAGGAUCACCCAUGUAGAAGGAGUAGAGUCUA
[1]
  apparent Kd: 6.59 nM
[2]
  apparent Kd: 6.78 nM

## UGAUCGAGAGAUCUUAGAUUCUGGUAGGAUAUACAAAAGUUGCGCUUUACAUGAGGAUCACCCAUGUAGAAGGACUAGAGUCUA
[1]
  apparent Kd: 7.45 nM
[2]
  apparent Kd: 8.66 nM

## UGAUCGAGAGAUCUUAGAUUCUGGUAGGAUAUACAUUAAAAUAGCUUUACAUGAGGAUCACCCAUGUAGAAGGACUAGAGUCUA
[1]
  apparent Kd: 7.8 nM
[2]
  apparent Kd: 8.67 nM

## UGAUCGGAGACAGGAUAUGUGACUGCAUAGUGCACAGAAGGGUCUACAUGAGGAUCACCCAUGUCACCGAACAUCAAACAACAA
[3]
  apparent Kd: 433 nM
[4]
  apparent Kd: 41.9 nM

## UGAUCUAUGUAGAAGGCCCAUAUCUAUAUUUAGGGAGGAUAUACAUGAGGAUCACCCAUGUAUAGAGCUGGUGGACUGGUCAGC
[1]
  apparent Kd: 30.7 nM
[2]
  apparent Kd: 88.6 nM

## UGAUCUUUUGUUAGGAUAUGCUGGGUUUUUUCUCAGCAGAAGGGACAUGAGGAUCACCCAUGUUCUCUCUUUUU
[1]
  apparent Kd: 9.49 nM
[2]
  apparent Kd: 11.6 nM

## UGAUCUUUUGUUAGGAUAUGCUGUUUUUUUUUUCAGCAGAAGGGACAUGAGGAUCACCCAUGUUUUGUCAUAAA
[1]
  apparent Kd: 12.4 nM
[2]
  apparent Kd: 24.9 nM

## UGAUUGGACAGAGGAUAUACGUGCUAGAGAUACUAGCAAAAUAUCCUCACAUGAGGAUCACCCAUGUAGAAGGCUGUCCAAUCU
[1]
  apparent Kd: 17.3 nM
[2]
  apparent Kd: 85.1 nM

## UGCAGACGAGGAUAUAGAUUUAAGUACAUGAGGAUCACCCAUGUGCAUAUGUAUUUAGAUUUAGAAGGCGUCUGCU
[1]
  apparent Kd: 415 nM
[2]
  apparent Kd: 383 nM

## UGCAGGCGAGGAUAUGCUCGGGUUGCUUGUCGAGAGGAUGCACAUGAGGAUCACCCAUGUAGAAGGUGUCUAUG
[1]
  apparent Kd: 47.5 nM
[2]
  apparent Kd: 56.2 nM

## UGCAUACAUGAGGAUCACCCAUGUCAACUUAGUCGAGGAUAUGGGCAGCCCUGAGGCGAACCAGAAGGCGAAUUGU
[3]
  apparent Kd: 73.5 nM
[4]
  apparent Kd: 26.4 nM

## UGCAUGCUAGGAUAUACGGGACAUUAGGGUUCGUUGUGUGGACAUGAGGAUCACCCAUGUAGAAGGAGCGUGCU
[1]
  apparent Kd: 85.6 nM
[2]
  apparent Kd: 243 nM

## UGCAUGUAAGGAUAUGCACUGCGCGAGCCUGGCUCGCAAAGGCAGAAGGUACAUGAGGAUCACCCAUGUGAGAA
[1]
  apparent Kd: 91.5 nM
[2]
  apparent Kd: 99.7 nM

## UGCAUGUAAGGAUAUGCAUCCGCCGACGUCCCGGCGCCACAGCAGAAGGUACAUGAGGAUCACCCAUGUGUCCC
[1]
  apparent Kd: 21.3 nM
[2]
  apparent Kd: 49.2 nM

## UGCCGUUGAGGAUAUACAUUGAAUAAGAUUCAUGUAAAACUACAUGAGGAUCACCCAUGUAGAAGGCAAUGGCU
[1]
  apparent Kd: 18.3 nM
[2]
  apparent Kd: 29.6 nM

## UGCCUUUGAGGAUAUACAUUGAAUUUGAUUCAUGUAAAACUACAUGAGGAUCACCCAUGUAGAAGGCAAGGGCU
[1]
  apparent Kd: 18.7 nM
[2]
  apparent Kd: 27.7 nM

## UGCGAUGCAGUUGGCCCUGGGCGAGAGGAUAUGGGCAGCGGGACAUGAGGAUCACCCAUGUUCUCUCAGAAGGCUCGAGCAGGC
[3]
  apparent Kd: 256 nM
[4]
  apparent Kd: 91.6 nM

## UGCUGGUGACAGCAUCCAUCAAAACAUGAGGAUCACCCAUGUAGAAGGCUGUACGGUUACCGUACAGAGGAUAUACAAUGAUGA
[1]
  apparent Kd: 13.9 nM
[2]
  apparent Kd: 22.2 nM

## UGGAAUUGCGAGAAGGACAUGAGGAUCACCCAUGUAGGAUAUCGACCUAGGUGCAGAUCGUUAUAGGAUCUCUUCGCUUCUAGG
[3]
  apparent Kd: 16.7 nM
[4]
  apparent Kd: 7.14 nM

## UGGACCGAGCUAUCGGUUGACUCGAAGGAUAUGACAUGAGGAUCACCCAUGUGGGAUCUAAAUUGUCAGAAGGUUGGUUCUGGG
[1]
  apparent Kd: 367 nM
[2]
  apparent Kd: 140 nM

## UGGACCGAGCUAUCGGUUGACUGGGAGGAUAUGACAUGAGGAUCACCCAUGUGGGAUCUAAAUUGUCAGAAGGCUCGUUCUGGG
[2]
  apparent Kd: 234 nM

## UGGAUGGUAUGAGGAUAUGCGCGCGAAACGCGCGCAGAAGGCAUGUCAAUAGACAUGAGGAUCACCCAUGUAUUAUCUAUCCAA
[3]
  apparent Kd: 203 nM
[4]
  apparent Kd: 14.8 nM

## UGGAUGUGGGUUCCACAUGAGGAUCACCCAUGUACCGAUGAGAGAAGGCGCGCUGGUUCCCAGGGCGAGGAUAUCUACAUUCAA
[1]
  apparent Kd: 5.63 nM
[2]
  apparent Kd: 14.2 nM

## UGGCGUAUCGAAGGAUAUCUGGGCUUACUCGGAGGAUCGACAUGAGGAUCACCCAUGUAUGACCAAGAGAAGGUCGAGGACGUA
[1]
  apparent Kd: 141 nM
[2]
  apparent Kd: 253 nM

## UGGCUACAUGAGGAUCACCCAUGUCAGGAUAUGCCGUCGGCUUGCCUUCGUCGUUCGGGUAGAAGGGACUGCGG
[1]
  apparent Kd: 28.1 nM
[2]
  apparent Kd: 28.1 nM

## UGGCUACAUGAGGAUCACCCAUGUCAGGAUAUGCCGUUGGAUUGACAUCGUCGUACGGGUAGAAGGGACUGCGU
[1]
  apparent Kd: 59.8 nM
[2]
  apparent Kd: 58.3 nM

## UGGCUACAUGAGGAUCACCCAUGUCAGGAUAUGCCGUUGGAUUGACAUCGUCGUUCGGGUAGAAGGGACUGCGU
[1]
  apparent Kd: 47.6 nM
[2]
  apparent Kd: 53.1 nM

## UGGUAACAUGAGGAUCACCCAUGUCAGGAUAUCAGUAAGAAUAGAUUAGAUUAGAAUAUGAGAAGGGACUAUAU
[1]
  apparent Kd: 37.3 nM
[2]
  apparent Kd: 31.6 nM

## UGGUACAUCGGAGGAUAUCAUGUAAAUACAUGAGGAUCACCCAUGUCGUACGAGAGUACGGAGAUUGAGAAGGCCGAUGUACCU
[3]
  apparent Kd: 25.7 nM
[4]
  apparent Kd: 15 nM

## UGGUACAUGAGGAUCACCCAUGUAAGAGCCCUCAUGCGAUGUAGAAGGAUAAUGGGAGUACUGCUAUAGGAUAUACAUGAGUUU
[1]
  apparent Kd: 145 nM
[2]
  apparent Kd: 147 nM

## UGGUACAUGAGGAUCACCCAUGUAAGAGCCCUCAUGCGAUGUAGAAGGUUAAUGCGAGUAGUGCUAAAGGAUAUACAUGAGUUU
[1]
  apparent Kd: 212 nM
[2]
  apparent Kd: 173 nM

## UGGUACAUGGGAGGAUAUCAUGUAGAGACAUGAGGAUCACCCAUGUCGAUGGAGACAUCGGAGAUUGAGAAGGCCCAUGUACCU
[3]
  apparent Kd: 152 nM
[4]
  apparent Kd: 23.1 nM

## UGGUACAUGGGAGGAUAUCAUGUAGAUACAUGAGGAUCACCCAUGUCGAUGGAGACAUCGGAGAUUGAGAAGGCCCAUGUACCU
[3]
  apparent Kd: 778 nM
[4]
  apparent Kd: 32.9 nM

## UGGUACAUGGGAGGAUAUCAUGUGGACACAUGAGGAUCACCCAUGUCGAUGGAGACAUCGGAGAUUGAGAAGGCCCAUGUACCU
[3]
  apparent Kd: 390 nM
[4]
  apparent Kd: 12.7 nM

## UGGUACAUGGGAGGAUAUGGGAAGUUAACAUGAGGAUCACCCAUGUUUGCCGAAAGGCAAAAGAACUAGAAGGCCCAUGUACCU
[3]
  apparent Kd: 23.1 nM
[4]
  apparent Kd: 16.4 nM

## UGGUACAUGGGAGGAUAUGGGUUGAUAACAUGAGGAUCACCCAUGUUAAAUAAGCCGAGAGGCUACUAGAAGGCCCAUGUACCU
[3]
  apparent Kd: 819 nM
[4]
  apparent Kd: 28.9 nM

## UGGUACAUGGGAGGAUAUGGUGUAGACACAUGAGGAUCACCCAUGUCGAUGGAGACAUCGGAGAUCCAGAAGGCCCAUGUACCU
[3]
  apparent Kd: 503 nM
[4]
  apparent Kd: 24 nM

## UGGUACCAGGGAGGAUAUGGGAAGAUACAUGAGGAUCACCCAUGUUUAAGAAUGCCGAGAGGCAACUAGAAGGCCCUAGUACCU
[3]
  apparent Kd: 338 nM
[4]
  apparent Kd: 19 nM

## UGGUACUACGGAGGAUAUCAUGUAAAUACAUGAGGAUCACCCAUGUCGUACGAGAGUACGGAGAUUGAGAAGGCCGUAGUACCU
[3]
  apparent Kd: 25.6 nM
[4]
  apparent Kd: 15.6 nM

## UGGUACUACGGAGGAUAUCAUGUAGAUACAUGAGGAUCACCCAUGUCGAUGGAGACAUCGGAGAUUGAGAAGGCCGUAGUACCU
[3]
  apparent Kd: 610 nM
[4]
  apparent Kd: 29.4 nM

## UGGUACUAGCGAGGAUAUGGGAAGAUACAUGAGGAUCACCCAUGUUUAAGAAUGCCGAGAGGCAACUAGAAGGCCCUAGUACCU
[3]
  apparent Kd: 456 nM
[4]
  apparent Kd: 69.4 nM

## UGGUACUAGGGAGGAUAUGGGAAGAUACAUGAGGAUCACCCAUGUUUAAGAAUGCCGAGAGGCAACUAGAAGGUCCUAGUACCU
[3]
  apparent Kd: 628 nM
[4]
  apparent Kd: 38.2 nM

## UGGUACUAGGGAGGAUAUGGGAAGAUACAUGAGGAUCACCCAUGUUUAAGAAUGCCGAGAGUCAACUAGAAGGCCCUAGUACCU
[3]
  apparent Kd: 180 nM
[4]
  apparent Kd: 20.3 nM

## UGGUACUAGGGAGGAUAUGGGAAGAUACAUGAGGAUCACCCAUGUUUAAGAAUGCCGAGAUGCAACUAGAAGGCCCUAGUACCU
[3]
  apparent Kd: 371 nM
[4]
  apparent Kd: 21.9 nM

## UGGUACUAGGGAGGAUAUGGGAAGAUACAUGAGGAUCACCCAUGUUUAAGAUUGCCGAGAGGCAACUAGAAGGCCCUAGUACCU
[3]
  apparent Kd: 1120 nM
[4]
  apparent Kd: 130 nM

## UGGUACUAGGGAGGAUAUGGUAAGAUACAUGAGGAUCACCCAUGUUUAAGAAUGCCGAGAGGCAACUAGAAGGCCCUAGUACCU
[3]
  apparent Kd: 6.47 nM
[4]
  apparent Kd: 5.04 nM

## UGGUGAGUCAAGAAGGACAUGAGGAUCACCCAUGUAGGAUAUUGGCGUCACGGCUCCAAUACGUACAUGUGGGACGGUCAAAGG
[3]
  apparent Kd: 48.6 nM
[4]
  apparent Kd: 16.5 nM

## UGGUGCUAGGGAGGAUAUGGGAAGAUACAUGAGGAUCACCCAUGUUUAAGAAUGCCGAGAGGCAACUAGAAGGCCCUAGUACCU
[3]
  apparent Kd: 457 nM
[4]
  apparent Kd: 20.9 nM

## UGUAACCGAGGAUAUACAUGAGGAUCACCCAUGUAAUGUAGUAUAGUGUGUGUGAGGUGUAGAAGGUGGGAUGU
[1]
  apparent Kd: 93.4 nM
[2]
  apparent Kd: 97.2 nM

## UGUACUAUAAGGUUAAUUGUAUAUUGAGAAGGCAUUCACAUGAGGAUCACCCAUGUAACAUGGGAUGAGGAUAUCAUUUUGUAC
[3]
  apparent Kd: 232 nM
[4]
  apparent Kd: 32.6 nM

## UGUAGUUACGUAGGAUAUCCACGGGCACCCGUAGGAGAAGGACGCUGGACAUGAGGAUCACCCAUGUAUAGAUGGGUGCCUUUC
[1]
  apparent Kd: 125 nM
[2]
  apparent Kd: 206 nM

## UGUAGUUCAGGAUAUGAUGUUUAAAACAUGAGGAUCACCCAUGUAGAUCCUGAAUUAACAUCAGAAGGGAAUAUUU
[1]
  apparent Kd: 17.9 nM
[2]
  apparent Kd: 46.2 nM

## UGUAUGGACAGAGGAUAUACGGAUAGGAUCUACUAUCAAACAAGUCCUACAUGAGGAUCACCCAUGUAGAAGGCUGUCCAUACU
[1]
  apparent Kd: 16.4 nM
[2]
  apparent Kd: 22.7 nM
